Laboratory results from ChEMBL document CHEMBL4808225, “Discovery and Characterization of Selective and Ligand-Efficient DYRK Inhibitors” (J Med Chem, 2021).

Legend:
[1] = molecular target: Cyclin-dependent kinase 2 (Homo sapiens) (UniProt P24941); experiment: Inhibition of wild-type human full length CDK2 (M1 to L298 residues) expressed in bacterial expression system assessed as remaining activity at 1 uM by Kinomescan method relative to control
Procedure, shortened: (§1)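 KINOMEscan competition binding panel run with inhibitor at 1 μM; read-out is remaining kinase activity (percent of control).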

[2] = molecular target: Dual specificity protein kinase CLK1 (Homo sapiens, UniProt P49759); experiment: Inhibition of wild-type human full length CLK1 (M1 to I484 residues) expressed in bacterial expression system assessed as remaining activity at 1 uM by Kinomescan method relative to control; procedure, shortened: as §1
Sequence of Dual specificity protein kinase CLK1 (P49759 whole entry, looked up, the tested form may be a part): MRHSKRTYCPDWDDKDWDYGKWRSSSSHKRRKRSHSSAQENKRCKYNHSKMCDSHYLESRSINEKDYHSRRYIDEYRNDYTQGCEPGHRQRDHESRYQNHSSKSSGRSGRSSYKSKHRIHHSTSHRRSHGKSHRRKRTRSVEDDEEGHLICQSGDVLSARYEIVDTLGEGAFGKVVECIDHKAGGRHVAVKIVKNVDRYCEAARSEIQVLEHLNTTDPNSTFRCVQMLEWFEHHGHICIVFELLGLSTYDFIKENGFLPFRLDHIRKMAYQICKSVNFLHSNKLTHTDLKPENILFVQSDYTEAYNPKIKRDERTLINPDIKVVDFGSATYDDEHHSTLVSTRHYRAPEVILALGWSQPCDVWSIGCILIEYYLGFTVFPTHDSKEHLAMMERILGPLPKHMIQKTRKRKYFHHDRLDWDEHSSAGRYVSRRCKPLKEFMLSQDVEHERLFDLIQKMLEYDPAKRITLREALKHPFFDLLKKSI

[3] = Ratio of drug concentration in brain to plasma in Sprague-Dawley rat at 1 mg/kg, iv; format: ADME, organism-based
Procedure, shortened: (§2)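 Single intravenous dose of 1 mg/kg given to fed Sprague–Dawley rats (n = 3); plasma and brain samples collected for pharmacokinetic parameters, with total brain:plasma ratio computed.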

[4] = molecular target: STE20/SPS1-related proline-alanine-rich protein kinase (Homo sapiens, UniProt Q9UEW8); experiment: Binding affinity to wild-type human partial length STK39 (P43 to I357 residues) expressed in mammalian expression system measured after 1 hr by competitive binding assay
[5] = molecular target: Calcium/calmodulin-dependent protein kinase type 1B (Homo sapiens, UniProt Q6P2M8); experiment: Binding affinity to wild-type human partial length CAMK1B (W9 to A311 residues) expressed in mammalian expression system measured after 1 hr by competitive binding assay
Sequence of Calcium/calmodulin-dependent protein kinase type 1B (Q6P2M8 whole entry, the tested form may be a part): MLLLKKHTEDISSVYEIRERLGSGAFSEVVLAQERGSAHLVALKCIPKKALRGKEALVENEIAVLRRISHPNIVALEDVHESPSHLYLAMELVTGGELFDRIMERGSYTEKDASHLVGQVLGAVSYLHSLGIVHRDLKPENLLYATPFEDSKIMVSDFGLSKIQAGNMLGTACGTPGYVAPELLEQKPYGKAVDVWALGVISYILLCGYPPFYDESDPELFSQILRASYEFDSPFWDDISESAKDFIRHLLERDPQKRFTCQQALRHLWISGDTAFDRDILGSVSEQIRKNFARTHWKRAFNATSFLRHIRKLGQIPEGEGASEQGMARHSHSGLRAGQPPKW

[6] = Initial plasma concentration in Sprague-Dawley rat at 1 mg/kg, iv; format: ADME, organism-based; settings: in vivo; procedure, shortened: as §2
[7] = MRT in Sprague-Dawley rat at 1 mg/kg, iv; format: ADME, organism-based; settings: in vivo; procedure, shortened: as §2
[8] = molecular target: T1, Serine/threonine-protein kinase haspin (Homo sapiens, UniProt Q8TF76); experiment: Binding affinity to wild-type human partial length HASPIN (I452 to K798 residues) expressed in mammalian expression system measured after 1 hr by competitive binding assay
T1 sequence (Q8TF76 whole entry): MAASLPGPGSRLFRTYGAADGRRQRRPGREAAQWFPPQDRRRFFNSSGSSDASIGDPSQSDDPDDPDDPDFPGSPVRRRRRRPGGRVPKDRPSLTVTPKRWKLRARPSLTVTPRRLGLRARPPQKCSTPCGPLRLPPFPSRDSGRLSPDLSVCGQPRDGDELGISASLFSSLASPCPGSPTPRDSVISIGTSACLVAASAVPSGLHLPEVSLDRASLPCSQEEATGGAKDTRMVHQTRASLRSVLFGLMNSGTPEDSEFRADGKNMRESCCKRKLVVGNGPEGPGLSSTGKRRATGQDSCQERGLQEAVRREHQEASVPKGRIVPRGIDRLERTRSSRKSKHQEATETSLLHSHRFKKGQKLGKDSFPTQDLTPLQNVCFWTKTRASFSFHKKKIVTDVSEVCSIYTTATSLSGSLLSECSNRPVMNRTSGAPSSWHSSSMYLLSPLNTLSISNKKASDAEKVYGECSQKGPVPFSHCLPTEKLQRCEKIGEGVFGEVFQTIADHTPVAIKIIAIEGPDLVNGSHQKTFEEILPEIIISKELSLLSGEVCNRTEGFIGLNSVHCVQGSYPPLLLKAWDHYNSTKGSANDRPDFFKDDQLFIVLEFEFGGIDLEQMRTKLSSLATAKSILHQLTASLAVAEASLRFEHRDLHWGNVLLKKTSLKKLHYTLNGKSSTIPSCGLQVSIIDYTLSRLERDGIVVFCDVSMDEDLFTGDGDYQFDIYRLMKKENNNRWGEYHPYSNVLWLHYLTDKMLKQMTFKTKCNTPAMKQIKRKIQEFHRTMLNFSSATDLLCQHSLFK

[9] = molecular target: Dual specificity protein kinase CLK2 (Homo sapiens) (UniProt P49760); experiment: Inhibition of wild-type human partial length CLK2 (D144 to R498 residues) expressed in bacterial expression system assessed as remaining activity at 1 uM by Kinomescan method relative to control; procedure, shortened: as §1
Sequence of Dual specificity protein kinase CLK2 (Homo sapiens) (P49760 whole entry, looked up, the tested form may be a part): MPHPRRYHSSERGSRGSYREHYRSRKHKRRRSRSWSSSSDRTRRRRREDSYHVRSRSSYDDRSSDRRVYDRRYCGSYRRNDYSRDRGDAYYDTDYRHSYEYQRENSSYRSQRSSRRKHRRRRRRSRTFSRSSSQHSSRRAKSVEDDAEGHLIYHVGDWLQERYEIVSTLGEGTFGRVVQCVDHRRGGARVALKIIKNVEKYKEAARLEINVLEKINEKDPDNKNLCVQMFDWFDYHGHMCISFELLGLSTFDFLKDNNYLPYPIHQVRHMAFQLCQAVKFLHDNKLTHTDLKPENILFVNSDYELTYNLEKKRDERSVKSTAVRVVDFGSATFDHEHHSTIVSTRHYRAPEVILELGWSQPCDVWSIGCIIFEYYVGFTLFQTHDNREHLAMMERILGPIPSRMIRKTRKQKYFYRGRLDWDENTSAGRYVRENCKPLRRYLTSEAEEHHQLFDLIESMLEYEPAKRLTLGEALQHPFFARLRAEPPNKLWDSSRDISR

[10] = molecular target: Dual specificity protein kinase CLK3 (Homo sapiens) (UniProt P49761); experiment: Inhibition of wild-type human full length CLK3 (M1 to R490 residues) expressed in bacterial expression system assessed as remaining activity at 1 uM by Kinomescan method relative to control; procedure, shortened: as §1
Sequence of Dual specificity protein kinase CLK3 (Homo sapiens) (P49761 whole entry, looked up, the tested form may be a part): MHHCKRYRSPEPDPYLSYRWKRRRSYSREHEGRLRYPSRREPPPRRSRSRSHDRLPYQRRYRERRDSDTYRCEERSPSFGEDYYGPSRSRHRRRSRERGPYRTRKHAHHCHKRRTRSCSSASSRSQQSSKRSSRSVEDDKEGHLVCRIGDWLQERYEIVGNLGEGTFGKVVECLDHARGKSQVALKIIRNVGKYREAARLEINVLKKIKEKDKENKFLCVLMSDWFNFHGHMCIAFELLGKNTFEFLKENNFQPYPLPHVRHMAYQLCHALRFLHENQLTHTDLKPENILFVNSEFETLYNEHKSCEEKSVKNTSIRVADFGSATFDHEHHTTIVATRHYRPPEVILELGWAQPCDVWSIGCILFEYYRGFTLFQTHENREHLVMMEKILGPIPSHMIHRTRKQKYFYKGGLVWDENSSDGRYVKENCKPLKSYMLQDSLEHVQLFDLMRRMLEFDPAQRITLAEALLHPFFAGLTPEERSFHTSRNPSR

[11] = AUC infinity in Sprague-Dawley rat at 1 mg/kg, iv; format: ADME, organism-based; set-up: time infinity, route intravenous, dose 1 mg/kg; settings: in vivo; procedure, shortened: as §2
[12] = molecular target: T2, Dual specificity tyrosine-phosphorylation-regulated kinase 2 (Homo sapiens) (UniProt Q92630); experiment: Inhibition of wild-type human full length DYRK2 (M1 to S528 residues) expressed in mammalian expression system assessed as remaining activity at 1 uM by Kinomescan method relative to control; procedure, shortened: as §1
T2 sequence (whole entry): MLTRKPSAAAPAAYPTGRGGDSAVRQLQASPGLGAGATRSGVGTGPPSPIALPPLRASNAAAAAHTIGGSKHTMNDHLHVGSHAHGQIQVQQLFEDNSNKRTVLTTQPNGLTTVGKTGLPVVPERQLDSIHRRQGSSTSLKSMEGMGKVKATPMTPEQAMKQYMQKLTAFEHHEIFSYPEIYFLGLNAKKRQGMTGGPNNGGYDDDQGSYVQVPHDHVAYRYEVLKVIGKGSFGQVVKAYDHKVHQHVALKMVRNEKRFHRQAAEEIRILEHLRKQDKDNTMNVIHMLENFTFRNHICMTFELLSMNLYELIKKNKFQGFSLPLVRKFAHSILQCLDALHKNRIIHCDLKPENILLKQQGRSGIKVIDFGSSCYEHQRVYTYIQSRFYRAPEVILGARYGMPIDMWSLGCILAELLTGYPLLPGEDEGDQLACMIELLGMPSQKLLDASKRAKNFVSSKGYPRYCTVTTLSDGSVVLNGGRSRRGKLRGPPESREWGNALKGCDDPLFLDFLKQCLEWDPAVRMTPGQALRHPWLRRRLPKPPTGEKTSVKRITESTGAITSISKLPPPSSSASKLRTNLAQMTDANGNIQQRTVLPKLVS

CN(C)c1nccc(-c2cnn3ncccc23)n1
Activity [1]: 100%
Activity [2]: 7.1%
BPR [3]: > 0.35
Kd [4]: 10 µM
Kd [5]: 10 µM
C0 [6]: 1331.5 ng/mL
MRT [7]: 12 min
Kd [8]: 0.015 µM
Activity [9]: 9.4%
Activity [10]: 54%
AUC [11]: 276.4 ng·h/mL
Activity [12]: 19%
